Screens: PubChem, The Scripps Research Institute Molecular Screening Center
HTRA1 inh: HTRA1 serine protease inhibitors, primary screen, biochemical, fluorescence polarization, HTS; Q92743; recombinant HTRA1, FP-rhodamine activity-based probe; inhibition, % at 5.96 µM; 340,000 compounds, 0.5% hits; in the data active = inhibition above about 36%;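 note: 0% = enzyme with DMSO and 100% = wells lacking enzyme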
Target sequence (Q92743 whole entry, looked up): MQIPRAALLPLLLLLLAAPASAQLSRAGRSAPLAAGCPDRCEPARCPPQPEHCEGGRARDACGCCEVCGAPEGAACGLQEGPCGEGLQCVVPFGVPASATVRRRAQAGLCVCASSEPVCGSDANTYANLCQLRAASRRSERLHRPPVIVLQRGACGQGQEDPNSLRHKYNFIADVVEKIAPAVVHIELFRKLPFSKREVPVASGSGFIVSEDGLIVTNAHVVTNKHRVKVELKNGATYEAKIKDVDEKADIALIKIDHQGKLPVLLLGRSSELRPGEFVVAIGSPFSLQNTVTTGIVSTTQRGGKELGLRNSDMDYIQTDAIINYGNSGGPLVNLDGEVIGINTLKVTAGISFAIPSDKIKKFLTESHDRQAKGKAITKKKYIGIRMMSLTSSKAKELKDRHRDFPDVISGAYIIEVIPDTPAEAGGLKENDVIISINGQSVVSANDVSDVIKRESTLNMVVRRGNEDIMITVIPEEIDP
ABHD4 inh: ABHD4 inhibitors, primary screen, biochemical, fluorescence polarization, mouse; (Lyso)-N-acylphosphatidylethanolamine lipase (Mus musculus), Q8VD66; purified mABHD4, FP-Rh probe fluorescence polarization; inhibition, % at 8.92 µM; 370,000 compounds, 0.54% hits; AID 720543, 2013;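 active = inhibition exceeding the mean over every tested compound plus 3 SD, cut at about 30% in these data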;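 note: 0% = plate median of compound wells and 100% = S159A mutant with DMSO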
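Test system: mouse ABHD4 enzyme, wild type. Reagent: FP-Rh fluorescent activity-based probe, added after compound pre-incubation. Timing: pre-incubation 45 min, probe exposure 60 min, at 25 °C. Technique: FP readout, ex 525 nm / em 598 nm. Benchmarks: high control S159A mutant with DMSO, low control median of compound wells.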
rCAG binder: binders of r(CAG) RNA repeats, primary screen, biochemical, fluorescence; r(CAG) RNA repeat, TO-PRO-1 dye displacement fluorescence; inhibition, % at 3 µM; 370,000 compounds, 1.3% hits; AID 651821, 2012;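 active = inhibition above the plate cutoff, the mean of all test compounds on that plate plus 3 SD, cut at about 35% in these data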;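 note: 0% = DMSO alone and 100% = 100 µM mitoxantrone as full dye displacement; higher means more dye released from RNA so lower well fluorescence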
TCR CD3 inh: inhibitors of human TCR-CD3 interaction, primary screen, biochemical, fluorescence, TAMRA-labeled TCR probe; T-cell receptor (TCR); inhibition, % at 9.4 µM; 360,000 compounds, 0.37% hits; AID 651800, 2012; in the data active = inhibition above about 19%;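 note: recombinant mutant TCR 2C K166C tagged with TAMRA read by polarization; 0% = receptor in buffer alone and 100% = receptor with positive control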
SIAE inh: human SIAE inhibitors, primary screen, biochemical, fluorescence polarization, FP-Rh probe, 1536-well HTS | Sialate O-acetylesterase (Homo sapiens), Q9HAT2 | SIAE FP-Rh probe binding | inhibition, % at 9.66 µM | 370,000 compounds, 0.69% hits | AID 1053197, 2014;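 active = inhibition above a cutoff: mean of compounds within the control limits plus 3 SD of those, cut at about 17% in these data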;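 note: 0% = plate median of compound wells and 100% = probe without SIAE protein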
rCAG binder conf: small molecules binding CAG repeat RNA – biochemical, fluorescence, confirmation | AID 652065, 2013 | r(CAG) RNA repeat, TO-PRO-1 dye displacement fluorescence | shares compounds with rCAG binder | 4,300 compounds, 70% hits | inhibition, % at 3 µM;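 active = inhibition above a per-plate cutoff, the mean inhibition of sample wells plus 3 SD, cut at about 35% in these data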;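 note: loss of TO-PRO-1 fluorescence as compound displaces dye from 1x1 AA loop RNA; 0% = DMSO only wells and 100% = 100 µM mitoxantrone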
dCAG dye counter: displacement of TO-PRO-1 from CAG DNA duplex, counter-screen for rCAG RNA repeat binder project, biochemical, fluorescence, TO-PRO-1 dye, d(CAG) DNA oligo; d(CAG) DNA oligo TO-PRO-1 dye displacement; inhibition, % at 3 µM; 4,300 compounds, 94% hits; shares compounds with rCAG binder;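 active = inhibition above its plate's cutoff, the mean test-well inhibition plus 3 SD, cut at about 4.8% in these data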;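 note: 0% = DNA dye mix with DMSO and 100% = 100 µM mitoxantrone; hits displace the dye from DNA and so lower well fluorescence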
dCAG dye DR: inhibitors of DNA CAG/GTC TO-PRO-1 complex, dose response, counter-screen for rCAG RNA repeat binder project, biochemical, fluorescence, TO-PRO-1 dye. shares compounds with rCAG binder. DNA CAG/GTC duplex TO-PRO-1 dye displacement fluorescence. IC50, µM. 250 compounds, 20% hits; in the data active = IC50 below about 10 µM
* hit, by the source's call. Rows were chosen to be rich in hits. Some 2.5% of all compounds tested hit in one or more screens of this group.

Results for CC(=O)C1=C(O)C(=O)N(c2ccccn2)C1c1ccc(Cl)cc1 (stereo unspecified) ?
HTRA1 inh: -3; ABHD4 inh: 1; rCAG binder: 2; TCR CD3 inh: -4; SIAE inh: 11

How did Cc1cc2nc(-c3cccc(Br)c3)c(Cc3cccc(Cl)c3)n2c(C)c1Br do in these assays?
ABHD4 inh: -58; rCAG binder: 40*; TCR CD3 inh: 4; SIAE inh: -12; rCAG binder conf: 12; dCAG dye counter: 5.9*

Results for CCOC(=O)c1c(NC(=O)C(C)Sc2cn(C)c3ccccc23)sc2c1CCC2 (stereo unspecified) ?
HTRA1 inh: 7; ABHD4 inh: 0; rCAG binder: 5; TCR CD3 inh: -3; SIAE inh: 2

Results for O=C(O)CN1C(=O)/C(=C\c2cccc(OCc3ccccc3F)c2)SC1=S ?
HTRA1 inh: -39; ABHD4 inh: -16; rCAG binder: 84*; TCR CD3 inh: 4; SIAE inh: 0; rCAG binder conf: 75*; dCAG dye counter: 37*

How did COc1ccc(-c2cc(C(=O)NC(Cc3cc4ccccc4[nH]3)C(=O)O)c(C)o2)cc1OC (stereo unspecified) do in these assays?
HTRA1 inh: -3; ABHD4 inh: 4; rCAG binder: 49*; TCR CD3 inh: 6; SIAE inh: 4; rCAG binder conf: 50*; dCAG dye counter: 15*

What do the screens show for `O=C1CC(=O)N(Cc2ccco2)C(=O)N1`?
HTRA1 inh: -7; ABHD4 inh: -5; rCAG binder: 35*; TCR CD3 inh: 8; SIAE inh: -9; rCAG binder conf: 36*; dCAG dye counter: 13*

Results for C/C(=N\NC(=O)c1cc(C2CC2)nc2ccccc12)c1ccc(C)s1 ?
HTRA1 inh: -13; ABHD4 inh: 3; rCAG binder: 2; TCR CD3 inh: 6; SIAE inh: -1

Results for CCOC(=O)c1c(C)[nH]c(C(=O)COC(=O)c2cccnc2Cl)c1C ?
HTRA1 inh: 2; ABHD4 inh: -10; rCAG binder: -2; TCR CD3 inh: 5; SIAE inh: 1

Results for CCC(=O)NC(c1ccco1)c1cc(Cl)c2cccnc2c1OC (stereo unspecified) ?
HTRA1 inh: -3; ABHD4 inh: 11; rCAG binder: -1; TCR CD3 inh: -4; SIAE inh: 0

What do the screens show for `Cc1ccc(Nc2c([N+](=O)[O-])ccc3nonc23)c(C)c1`?
HTRA1 inh: -7; ABHD4 inh: -1; rCAG binder: -3; TCR CD3 inh: -5; SIAE inh: 12

What do the screens show for `COc1ccc(/C=C2\SC(=O)N(CCC(=O)N3CCN(C)CC3)C2=O)cc1`?
HTRA1 inh: -2; ABHD4 inh: -1; rCAG binder: -9; TCR CD3 inh: 0; SIAE inh: 3

Results for COc1ccccc1CNCC(=O)Nc1ccc(C(F)(F)F)cc1 ?
HTRA1 inh: 2; ABHD4 inh: 8; rCAG binder: -5; TCR CD3 inh: 1; SIAE inh: 0

What do the screens show for `CCc1nnc(NS(=O)(=O)c2ccc(N/C=C/C(=O)c3ccc(OC)cc3)cc2)s1`?
HTRA1 inh: -15; ABHD4 inh: -23; rCAG binder: 59*; TCR CD3 inh: 5; SIAE inh: -11; rCAG binder conf: 65*; dCAG dye counter: 29*

How did O=C1N/C(=N/S(=O)(=O)c2ccccc2)S/C1=C/c1cccnc1 do in these assays?
HTRA1 inh: 4; ABHD4 inh: 2; rCAG binder: 14; TCR CD3 inh: 3; SIAE inh: 4

How did O=c1cc(CSc2ccc([N+](=O)[O-])cc2)nc2sccn12 do in these assays?
HTRA1 inh: 8; ABHD4 inh: -1; rCAG binder: -4; TCR CD3 inh: 6; SIAE inh: 1

How did O=C(NC(=S)Nc1ccc(CN2CCOCC2)cc1)c1ccc([N+](=O)[O-])cc1 do in these assays?
HTRA1 inh: -2; ABHD4 inh: 6; rCAG binder: -3; TCR CD3 inh: 6; SIAE inh: 4

What do the screens show for `CC1C(=O)CC(c2ccc([N+](=O)[O-])cc2)NC1c1ccc([N+](=O)[O-])cc1` (stereo unspecified)?
HTRA1 inh: -11; ABHD4 inh: -2; rCAG binder: 5; TCR CD3 inh: 5; SIAE inh: -3

What do the screens show for `CCOC(=O)CSc1nc2c(cnn2-c2ccc(C)cc2)c(=O)[nH]1`?
HTRA1 inh: -4; ABHD4 inh: -2; rCAG binder: 1; TCR CD3 inh: -3; SIAE inh: 0

What do the screens show for `Cc1ccc(C(=O)N(NC2=NS(=O)(=O)c3ccccc32)S(=O)(=O)c2ccc(C)cc2)cc1`?
HTRA1 inh: 1; ABHD4 inh: 5; rCAG binder: 64*; TCR CD3 inh: -9; SIAE inh: -4; rCAG binder conf: 44*; dCAG dye counter: 13*

How did O=C(Nc1ccccc1C(=O)O)c1cccc(C(=O)Nc2ccccc2C(=O)O)c1 do in these assays?
HTRA1 inh: -17; ABHD4 inh: -11; rCAG binder: 50*; TCR CD3 inh: -2; SIAE inh: -48; rCAG binder conf: 42*; dCAG dye counter: 9.1*

What do the screens show for `CN(C(=O)c1cccc(NC(=O)Cc2ccc(NC(=O)C3CCN(C(=O)C4CCCC4)CC3)cc2)c1)C1CCC1`?
HTRA1 inh: -2; ABHD4 inh: 0; rCAG binder: 2; TCR CD3 inh: 0; SIAE inh: 3

How did CC1(C)CC[C@]2(C(=O)O[C@@H]3OC(CO)[C@@H](O)[C@H](O)[C@H]3O)CC[C@]3(C)C(=CCC4[C@@]5(C)CC[C@H](O[C@@H]6OC(C(=O)O)[C@@H](O)[C@H](O)[C@H]6O)C(C)(C)C5CC[C@]43C)[C@@H]2C1 (stereo partly specified) do in these assays?
HTRA1 inh: -12; ABHD4 inh: -3; rCAG binder: 46*; TCR CD3 inh: 0; SIAE inh: 1; rCAG binder conf: 45*; dCAG dye counter: 12*; dCAG dye DR: >30
